Results from ChEMBL document CHEMBL3525912, “Sulfation of 4-hydroxy toremifene: individual variability, isoform specificity, and contribution to toremifene pharmacogenomics” (Drug Metab Dispos, 2012).

What was measured:
[1] = substrate: CN(C)CCOc1ccc(/C(=C(/CCCl)c2ccccc2)c2ccc(O)cc2)cc1; test: Activity of human SULT1E1 expressed in escherichia coli assessed as enzyme-mediated 4-(4-chloro-1-(4-(2-(dimethylamino)ethoxy)phenyl)-2-phenylbut-1-enyl)phenyl hydrogen sulfate formation after 15 mins by Michaelis-Menten equation in presence of 20 uM PAPS; format: ADME
Procedure, shortened: (§1)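 Purified E. coli-expressed human enzyme (DEAE-Sepharose, ~80% pure; activity per total protein) incubated with 0.1–30 µM 4-OH-TOR, 20 µM PAPS, 50 mM potassium phosphate pH 6.2, 15 min at 37 °C. Reaction started with enzyme, stopped with acetonitrile:acetic acid (96:4). Sulfate quantified by radio-HPLC. Triplicate runs, corrected with a no-substrate control. Low substrate range chosen to limit substrate inhibition.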

[2] = substrate: CN(C)CCOc1ccc(/C(=C(/CCCl)c2ccccc2)c2ccc(O)cc2)cc1; test: Activity of human SULT1A1 expressed in escherichia coli assessed as enzyme-mediated 4-(4-chloro-1-(4-(2-(dimethylamino)ethoxy)phenyl)-2-phenylbut-1-enyl)phenyl hydrogen sulfate formation after 15 mins by Michaelis-Menten equation in presence of 20 uM PAPS; format: ADME; procedure, shortened: as §1

B1: Sulfotransferase 1E1 (Homo sapiens) (protein)
chain: MNSELDYYEKFEEVHGILMYKDFVKYWDNVEAFQARPDDLVIATYPKSGTTWVSEIVYMIYKEGDVEKCKEDVIFNRIPFLECRKENLMNGVKQLDEMNSPRIVKTHLPPELLPASFWEKDCKIIYLCRNAKDVAVSFYYFFLMVAGHPNPGSFPEFVEKFMQGQVPYGSWYKHVKSWWEKGKSPRVLFLFYEDLKEDIRKEVIKLIHFLERKPSEELVDRIIHHTSFQEMKNNPSTNYTTLPDEIMNQKLSPFMRKGITGDWKNHFTVALNEKFDKHYEQQMKESTLKFRTEI
Work on B1 yielded a Km [1] of 6.4 µM and a Vmax [1] of 0.0055 µmol/min.

B2: Sulfotransferase 1A1 (Homo sapiens) (protein)
chain: MELIQDTSRPPLEYVKGVPLIKYFAEALGPLQSFQARPDDLLISTYPKSGTTWVSQILDMIYQGGDLEKCHRAPIFMRVPFLEFKAPGIPSGMETLKDTPAPRLLKTHLPLALLPQTLLDQKVKVVYVARNAKDVAVSYYHFYHMAKVHPEPGTWDSFLEKFMVGEVSYGSWYQHVQEWWELSRTHPVLYLFYEDMKENPKREIQKILEFVGRSLPEETVDFVVQHTSFKEMKKNPMTNYTTVPQEFMDHSISPFMRKGMAGDWKTTFTVAQNERFDADYAEKMAGCSLSFRSEL
For B2, the Km [2] was 2.6 µM and the Vmax [2] was 0.0085 µmol/min.
